Data as given in the RNAGym collection of RNA variant scans (doi:10.1126/science.aae0568).
Fewer inactive variants are shown than the library holds.

B1: tRNA (parent)
chain: GUUCCGUUGGCGUAAUGGUAACGCGUCUCCCUCCUAAGGAGAAGACUGCGGGUUCGAGUCCCGUACGGAACG

Variants of: B1
Assay: yeast fitness relative to wild type (ratio to wild type); higher = fitter; tRNA-Arg(CCU), competitive growth, 37 C, YPD
Method in brief: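 Gene amplicons from the start population and from each of six end populations were read by 100-nucleotide paired-end sequencing. Those end populations came from pooled Saccharomyces cerevisiae strains carrying tRNA-Arg(CCU) gene variants at the native locus, competed in YPD at 37°C for 24 hours. Fitness relative to wild type was worked out from changes in genotype frequencies. Genotypes needed ≥ 100 starting reads, and estimates < 0.5 were set to 0.5.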

Going from A15C G18C U26C C29A C34G to A15C G23A C24G C46G C55G, the yeast fitness falls from 0.616 to ≤ 0.5.

First: A15C G23C
Second: A15C G23C A65G
The yeast fitness of the first is higher: 0.555 for the first, ≤ 0.5 for the second.

A15C G23C C31A and A15C G23C G41A cannot be ordered by yeast fitness: ≤ 0.5 for the first, ≤ 0.5 for the second.

A15C G23C U64C A65G and A15C G25A A42U A65C G67U cannot be ordered by yeast fitness: ≤ 0.5 for the first, ≤ 0.5 for the second.

Compared with A15C G25A C61U, A15C G25A U26C A69U is lower in yeast fitness: 0.664 for the first, ≤ 0.5 for the second.

Going from A15C G25C to A15C G25C G52A A57C C60G, the yeast fitness falls from 0.709 to ≤ 0.5.

Going from A15C G38A to A15C G39A, the yeast fitness rises from 0.581 to 0.664.

A15C G39A C60G A70G and A15C G39A G56A cannot be ordered by yeast fitness: ≤ 0.5 for the first, ≤ 0.5 for the second.

Compared with A15C G39C, A15C G41C A45C is lower in yeast fitness: 0.638 for the first, ≤ 0.5 for the second.

A15C G41C A45C C62U and A15C G41C C46A cannot be ordered by yeast fitness: ≤ 0.5 for the first, ≤ 0.5 for the second.

A15C G41C C49U G68C and A15C G41C U59G A70G cannot be ordered by yeast fitness: ≤ 0.5 for the first, ≤ 0.5 for the second.

First: A15C G44A
Second: A15C G44A A57C
The yeast fitness of the first is higher: 0.707 for the first, ≤ 0.5 for the second.

A15C G44A G67A and A15C G48A A57G C61A cannot be ordered by yeast fitness: ≤ 0.5 for the first, ≤ 0.5 for the second.

First: A15C G48A C49U U64G C66U
Second: A15C G48C
The yeast fitness of the first is lower: ≤ 0.5 for the first, 0.69 for the second.

A15C G48C C66A and A15C G48C C66U G67C cannot be ordered by yeast fitness: ≤ 0.5 for the first, ≤ 0.5 for the second.

Compared with A15C G48C G68U, A15C G50C is higher in yeast fitness: 0.548 for the first, 0.672 for the second.

Going from A15C G50C U53A C66A to A15C G50C U64C, the yeast fitness rises from ≤ 0.5 to 0.545.

Compared with A15C G51C, A15C G52A is higher in yeast fitness: 0.504 for the first, 0.712 for the second.

A15C G52A A70U and A15C G52A C66U cannot be ordered by yeast fitness: ≤ 0.5 for the first, ≤ 0.5 for the second.

First: A15C G56A A57C
Second: A15C G56A C61U
The yeast fitness of the first is lower: ≤ 0.5 for the first, 0.614 for the second.

Going from A15C G56C to A15C G58A C61A, the yeast fitness falls from 0.685 to ≤ 0.5.

First: A15C G58A G68A A70C
Second: A15C G58C
The yeast fitness of the first is lower: ≤ 0.5 for the first, 0.575 for the second.

Compared with A15C G68A, A15C U16A A21G U26A C30U C61A is lower in yeast fitness: 0.76 for the first, 0.692 for the second.

A15C U16A C31G C34U A65U C66G and A15C U16A G56C A57C C60U cannot be ordered by yeast fitness: ≤ 0.5 for the first, ≤ 0.5 for the second.

A15C U16C A20C U54C A57G and A15C U16C A37C A43C cannot be ordered by yeast fitness: ≤ 0.5 for the first, ≤ 0.5 for the second.

A15C U16C A65G and A15C U16C C27U C31G A69C cannot be ordered by yeast fitness: ≤ 0.5 for the first, ≤ 0.5 for the second.

A15C U16C C31G A69U and A15C U16G A21C C24A U32A A45C cannot be ordered by yeast fitness: ≤ 0.5 for the first, ≤ 0.5 for the second.

A15C U19A A70C and A15C U19A C24G C34G C46U U54C C61A A70U cannot be ordered by yeast fitness: ≤ 0.5 for the first, ≤ 0.5 for the second.

Compared with A15C U19A C24G G63A, A15C U19C is higher in yeast fitness: ≤ 0.5 for the first, 1.03 for the second.

A15C U19C A21G C34U U53C and A15C U19C A37C G51A cannot be ordered by yeast fitness: ≤ 0.5 for the first, ≤ 0.5 for the second.

First: A15C U19C A37C G51A C60A
Second: A15C U19C C46A U59A
The yeast fitness of the first is higher: 0.557 for the first, ≤ 0.5 for the second.

Compared with A15C U19G C55G, A15C U26A is higher in yeast fitness: ≤ 0.5 for the first, 0.523 for the second.

First: A15C U26A A40C
Second: A15C U26A C31G U32A
The yeast fitness of the first is higher: 0.63 for the first, ≤ 0.5 for the second.

A15C U26A G38A A40U G50C C60G A70G and A15C U26A G50C cannot be ordered by yeast fitness: ≤ 0.5 for the first, ≤ 0.5 for the second.

A15C U26C G48C and A15C U26C G67U A69G cannot be ordered by yeast fitness: ≤ 0.5 for the first, ≤ 0.5 for the second.

Going from A15C U26G U28C A37G G41A C49G to A15C U26G U28C U32C A37G G41A C49G, the yeast fitness falls from 0.59 to ≤ 0.5.

A15C U28A C30U C34G A43U and A15C U28A C34G A37G A43U cannot be ordered by yeast fitness: ≤ 0.5 for the first, ≤ 0.5 for the second.

Going from A15C U28A C34G A43U to A15C U28A G39A A65G, the yeast fitness falls from 0.564 to ≤ 0.5.

Going from A15C U28C to A15C U28C A43U, the yeast fitness falls from 0.737 to ≤ 0.5.

A15C U28C C34G and A15C U28C C61G cannot be ordered by yeast fitness: ≤ 0.5 for the first, ≤ 0.5 for the second.

Compared with A15C U28C G48C G50U, A15C U28G A45G G51C is higher in yeast fitness: ≤ 0.5 for the first, 0.554 for the second.

Compared with A15C U28G A45G G51C A70G, A15C U28G C30G A40C A42U is lower in yeast fitness: 0.584 for the first, ≤ 0.5 for the second.

Going from A15C U32C to A15C U32C A36C A45C C60U, the yeast fitness falls from 0.767 to ≤ 0.5.

Compared with A15C U32C C62U, A15C U32G is lower in yeast fitness: 0.54 for the first, 0.504 for the second.

Going from A15C U35A A36G G41A U47A to A15C U35C, the yeast fitness rises from ≤ 0.5 to 0.578.

A15C U35C A37U C66U and A15C U35G G56C cannot be ordered by yeast fitness: ≤ 0.5 for the first, ≤ 0.5 for the second.

Compared with A15C U47A G68U, A15C U47G is higher in yeast fitness: 0.57 for the first, 0.663 for the second.

First: A15C U47G G52A G68A
Second: A15C U53A
The yeast fitness of the first is lower: ≤ 0.5 for the first, 0.578 for the second.

Going from A15C U54A C61U A70U to A15C U54C C66G, the yeast fitness falls from 0.645 to ≤ 0.5.

Going from A15C U59C to A15G A20C, the yeast fitness rises from 0.741 to 0.779.

A15G A20C A21C G23A G52U and A15G A20C C24G G41C C46A C62G cannot be ordered by yeast fitness: ≤ 0.5 for the first, ≤ 0.5 for the second.

First: A15G A20C U54A C62U
Second: A15G A20G
The yeast fitness of the first is lower: ≤ 0.5 for the first, 1.04 for the second.

First: A15G A20G A40C C46U C49A A57U A65C C66G
Second: A15G A20G A40U
The yeast fitness of the first is lower: ≤ 0.5 for the first, 0.808 for the second.

First: A15G A20G C27A A40G A45C
Second: A15G A20G C27A A40G A45C C55U
The yeast fitness of the first is higher: 0.503 for the first, ≤ 0.5 for the second.

Compared with A15G A20G C27U, A15G A20G C27U C33U A37U G38C C60U C62A G63U is lower in yeast fitness: 0.732 for the first, 0.684 for the second.

Going from A15G A20G C49A C62U to A15G A20U, the yeast fitness rises from 0.567 to 1.06.

Compared with A15G A20U A45U, A15G A20U A45U U64C is higher in yeast fitness: ≤ 0.5 for the first, 0.593 for the second.

A15G A20U C22U G38C and A15G A20U C29G A43G A70U cannot be ordered by yeast fitness: ≤ 0.5 for the first, ≤ 0.5 for the second.

Compared with A15G A20U C33A A36C A42U C55G C60A A69G, A15G A20U G48A is higher in yeast fitness: 0.594 for the first, 0.66 for the second.

Going from A15G A20U G63A to A15G A21C C24G A40U C49U, the yeast fitness falls from 0.603 to ≤ 0.5.

Compared with A15G A21C C33G A43U, A15G A21C C49U is lower in yeast fitness: 0.57 for the first, ≤ 0.5 for the second.

A15G A21G C34U G44A C61A A70C and A15G A21G C55G cannot be ordered by yeast fitness: ≤ 0.5 for the first, ≤ 0.5 for the second.

Going from A15G A21U to A15G A21U A45G C62G, the yeast fitness falls from 0.989 to 0.506.

First: A15G A21U U26C
Second: A15G A36C C46A A65G
The yeast fitness of the first is higher: 0.535 for the first, ≤ 0.5 for the second.

A15G A36C C46A C66U and A15G A36C G50C cannot be ordered by yeast fitness: ≤ 0.5 for the first, ≤ 0.5 for the second.

Compared with A15G A36G A43G A57U, A15G A36G A43U is higher in yeast fitness: ≤ 0.5 for the first, 0.601 for the second.

A15G A36G G41A G52A and A15G A36G U54A cannot be ordered by yeast fitness: ≤ 0.5 for the first, ≤ 0.5 for the second.

First: A15G A36U C55A A57C
Second: A15G A36U C61U
The yeast fitness of the first is higher: 0.579 for the first, ≤ 0.5 for the second.

First: A15G A36U C61U A65U
Second: A15G A37C A69C
The yeast fitness of the first is lower: ≤ 0.5 for the first, 0.863 for the second.

A15G A37C C46U C49U and A15G A37C G56C A65C cannot be ordered by yeast fitness: ≤ 0.5 for the first, ≤ 0.5 for the second.

First: A15G A37G A70C
Second: A15G A37G C66U G67A
The yeast fitness of the first is higher: 0.664 for the first, ≤ 0.5 for the second.

Going from A15G A37G G56C to A15G A37U C55U, the yeast fitness rises from ≤ 0.5 to 0.556.

A15G A37U C61A and A15G A37U C62A cannot be ordered by yeast fitness: ≤ 0.5 for the first, ≤ 0.5 for the second.

Going from A15G A40U A45G to A15G A40U G48C C60G, the yeast fitness falls from 0.585 to ≤ 0.5.

A15G A42C C49A C62U A69C and A15G A42C G50A U59C A65C cannot be ordered by yeast fitness: ≤ 0.5 for the first, ≤ 0.5 for the second.

First: A15G A42G
Second: A15G A43C
The yeast fitness of the first is higher: 0.929 for the first, 0.847 for the second.

A15G A43C C61A and A15G A43C G67U A70U cannot be ordered by yeast fitness: ≤ 0.5 for the first, ≤ 0.5 for the second.

First: A15G A43G A57U
Second: A15G A43G U53G G63A
The yeast fitness of the first is higher: 0.793 for the first, ≤ 0.5 for the second.

Going from A15G A43U to A15G A43U C46A, the yeast fitness falls from 0.925 to 0.671.

First: A15G A43U G68C
Second: A15G A45C
The yeast fitness of the first is lower: 0.581 for the first, 0.796 for the second.

Compared with A15G A45C A69U, A15G A45C C61U is lower in yeast fitness: 0.779 for the first, 0.574 for the second.

Compared with A15G A45G, A15G A45U A57C A69C is lower in yeast fitness: 0.853 for the first, ≤ 0.5 for the second.

First: A15G A45U A70G
Second: A15G A45U C49U C60G
The yeast fitness of the first is higher: 0.617 for the first, ≤ 0.5 for the second.

With A15G A45U C61G the yeast fitness was 0.6.
